According to ChEMBL document CHEMBL3351667, “A chemical tuned strategy to develop novel irreversible EGFR-TK inhibitors with improved safety and pharmacokinetic profiles” (J Med Chem, 2014):
pIC50: −log10 of the molar value.

Columns and labels:
[1] = AUC (0 to infinity) in BALB/c mouse at 5 mg/kg, po after 24 hrs by LC/MS/MS method; type: ADME, organism-based, Plasma; set-up: time infinity, dose 5 mg/kg, route oral; details: BALB/c, plasma
Cytochrome P450 2C9 = Cytochrome P450 2C9 (Homo sapiens, UniProt P11712); test: Inhibition of CYP2C9 in human hepatic microsomes after 20 mins by LC/MS/MS method; type: ADME, Liver
hERG (KCNH2) [2] = target: T1, hERG (KCNH2) (Homo sapiens, UniProt Q12809); test: Inhibition of human ERG assessed as reduction in channel currents at 1 uM
Cytochrome P450 2C19 = Cytochrome P450 2C19 (Homo sapiens, UniProt P33261); test: Inhibition of CYP2C19 in human hepatic microsomes after 20 mins by LC/MS/MS method; type: ADME, Liver
Cytochrome P450 2D6 = Cytochrome P450 2D6 (Homo sapiens, UniProt P10635); test: Inhibition of CYP2D6 in human hepatic microsomes after 20 mins by LC/MS/MS method; type: ADME, Liver
[3] = Oral bioavailability in BALB/c mouse at 5 mg/kg after 24 hrs by LC/MS/MS method; type: ADME, organism-based; details: in vivo
[4] = Ratio of drug level in brain to plasma in BALB/c mouse at 30 mg/kg, po after 6 hrs by LC/MS/MS method; type: ADME, organism-based; set-up: dose 30 mg/kg, route oral; details: read-out: BPR
How it was run: (§1)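 BALB/c mice received a single oral dose of 30 mg/kg. Drug concentrations in lung, brain and plasma were measured at multiple time points over 6 h. Mean tissue levels are expressed as a lung/plasma/brain ratio, with plasma set to 1.0.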

[5] = Intrinsic clearance in dog liver microsomes assessed per mg protein at 1 uM in presence of NADPH after 0.5 to 30 mins by LC/MS/MS method; type: ADME, Canis lupus familiaris; details: read-out: CLH
[6] = Intrinsic clearance in rat liver microsomes assessed per mg protein at 1 uM in presence of NADPH after 0.5 to 30 mins by LC/MS/MS method; type: ADME; details: read-out: CLH
hERG (KCNH2) [7] = target: T1, hERG (KCNH2); test: Inhibition of human ERG assessed as reduction in channel currents at 10 uM
Mus musculus [8] = test: Apparent volume of distribution in BALB/c mouse at 5 mg/kg, po after 24 hrs by LC/MS/MS method; type: ADME, organism-based; set-up: dose 5 mg/kg, route oral; details: in vivo
Cytochrome P450 1A2 = target: T2, Cytochrome P450 1A2 (Homo sapiens, UniProt P05177); test: Inhibition of CYP1A2 in human hepatic microsomes after 20 mins by LC/MS/MS method; type: ADME, Liver
T2 sequence (P05177 whole entry): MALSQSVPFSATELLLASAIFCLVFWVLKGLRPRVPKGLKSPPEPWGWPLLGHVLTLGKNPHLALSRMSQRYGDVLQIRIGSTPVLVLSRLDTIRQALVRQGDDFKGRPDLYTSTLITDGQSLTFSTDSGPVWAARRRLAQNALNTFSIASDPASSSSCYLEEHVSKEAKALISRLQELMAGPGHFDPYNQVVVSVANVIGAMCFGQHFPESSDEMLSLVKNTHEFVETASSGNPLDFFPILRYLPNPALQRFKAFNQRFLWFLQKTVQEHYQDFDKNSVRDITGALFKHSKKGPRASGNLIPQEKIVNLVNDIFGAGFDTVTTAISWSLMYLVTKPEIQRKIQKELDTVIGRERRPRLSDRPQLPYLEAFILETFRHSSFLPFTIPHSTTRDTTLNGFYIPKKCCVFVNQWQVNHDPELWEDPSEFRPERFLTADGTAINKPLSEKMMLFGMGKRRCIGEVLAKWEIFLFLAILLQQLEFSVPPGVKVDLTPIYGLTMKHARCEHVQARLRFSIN

A-431 = test: cells; type: functional, cell-based; details: Homo sapiens, A-431, 48 h
[9] = Ratio of drug level in lung to plasma in BALB/c mouse at 30 mg/kg, po after 6 hrs by LC/MS/MS method; type: ADME, organism-based; set-up: dose 30 mg/kg, route oral; how it was run: as §1
[10] = Apparent clearance in BALB/c mouse at 5 mg/kg, po after 24 hrs by LC/MS/MS method; type: ADME, organism-based; set-up: dose 5 mg/kg, route oral; details: BALB/c, in vivo, read-out: CL(app)
NCI-H1975 = test: Antitumor activity against human NCI-H1975 cells xenografted in nude mouse assessed as reduction in tumor growth at 30 mg/kg/day, ig relative to untreated control; type: functional; details: route intragastric
[11] = Intrinsic clearance in monkey liver microsomes assessed per mg protein at 1 uM in presence of NADPH after 0.5 to 30 mins by LC/MS/MS method; type: ADME, Macaca mulatta; details: rhesus monkey, read-out: CLH
Cytochrome P450 3A4 = Cytochrome P450 3A4 (Homo sapiens, UniProt P08684); test: Inhibition of CYP3A4 in human hepatic microsomes after 20 mins by LC/MS/MS method; type: ADME, Liver
[12] = Intrinsic clearance in mouse liver microsomes assessed per mg protein at 1 uM in presence of NADPH after 0.5 to 30 mins by LC/MS/MS method; type: ADME; details: read-out: CLH
[13] = Intrinsic clearance in human liver microsomes assessed per mg protein at 1 uM in presence of NADPH after 0.5 to 30 mins by LC/MS/MS method; type: ADME; details: read-out: CLH
[14] = Cmax in BALB/c mouse at 5 mg/kg, po after 24 hrs by LC/MS/MS method; type: ADME, organism-based; set-up: dose 5 mg/kg, route oral; details: in vivo
[15] = target: Epidermal growth factor receptor (Homo sapiens, UniProt P00533, T790M); type: protein assay
[16] = target: Platelet-derived growth factor receptor beta (Homo sapiens, UniProt P09619); test: Inhibition of wild type PDGFRbeta (unknown origin) incubated for 5 mins by HTRF assay
[17] = Oral bioavailability in BALB/c mouse at 10 mg/kg after 24 hrs by LC/MS/MS method; type: ADME, organism-based; details: in vivo
[18] = target: RAC-beta serine/threonine-protein kinase (Homo sapiens, UniProt P31751); test: Inhibition of wild type AKT2 (unknown origin) incubated for 5 mins by HTRF assay
[19] = target: Proto-oncogene tyrosine-protein kinase Src (Homo sapiens, UniProt P12931); test: Inhibition of wild type SRC (unknown origin) incubated for 5 mins by HTRF assay
[20] = target: ALK tyrosine kinase receptor (Homo sapiens, UniProt Q9UM73); test: Inhibition of wild type ALK (unknown origin) incubated for 5 mins by HTRF assay
[21] = target: Platelet-derived growth factor receptor alpha (Homo sapiens, UniProt P16234); test: Inhibition of wild type PDGFRalpha (unknown origin) incubated for 5 mins by HTRF assay
[22] = target: Epidermal growth factor receptor (Homo sapiens, UniProt P00533);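 also: inhibition of wild-type EGFR read out by HTRF, with a 5 min incubation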
[23] = target: Fibroblast growth factor receptor 2 (Homo sapiens, UniProt P21802); test: Inhibition of wild type FGFR2 (unknown origin) incubated for 5 mins by HTRF assay
[24] = Cmax in BALB/c mouse at 10 mg/kg, po after 24 hrs by LC/MS/MS method; type: ADME, organism-based; set-up: dose 10 mg/kg, route oral; details: in vivo
Mus musculus [25] = test: Apparent volume of distribution in BALB/c mouse at 10 mg/kg, po after 24 hrs by LC/MS/MS method; type: ADME, organism-based; set-up: dose 10 mg/kg, route oral; details: in vivo
[26] = target: Hepatocyte growth factor receptor (Homo sapiens, UniProt P08581); test: Inhibition of wild type c-Met (unknown origin) incubated for 5 mins by HTRF assay
[27] = target: RAC-alpha serine/threonine-protein kinase (Homo sapiens, UniProt P31749); test: Inhibition of wild type AKT1 (unknown origin) incubated for 5 mins by HTRF assay
[28] = target: Tyrosine-protein kinase SYK (Homo sapiens, UniProt P43405); test: Inhibition of wild type SYK (unknown origin) incubated for 5 mins by HTRF assay
[29] = (§2) AUC (0 to infinity) in BALB/c mouse at 10 mg/kg, po after 24 hrs by LC/MS/MS method; type: ADME, organism-based, Plasma; set-up: dose 10 mg/kg, route oral, time infinity; details: BALB/c, plasma
[30] = (§3) Apparent clearance in BALB/c mouse at 10 mg/kg, po after 24 hrs by LC/MS/MS method; type: ADME, organism-based; set-up: dose 10 mg/kg, route oral; details: BALB/c, in vivo, read-out: CL(app)
[31] = target: Tyrosine-protein kinase ABL1 (Homo sapiens, UniProt P00519); test: Inhibition of wild type ABL (unknown origin) incubated for 5 mins by HTRF assay
[32] = target: Tyrosine-protein kinase JAK2 (Homo sapiens, UniProt O60674); test: Inhibition of wild type JAK2 (unknown origin) incubated for 5 mins by HTRF assay
[33] = target: Receptor-type tyrosine-protein kinase FLT3 (Homo sapiens, UniProt P36888); test: Inhibition of wild type FLT3 (unknown origin) incubated for 5 mins by HTRF assay
SW-620 = test: Growth inhibition of human SW620 cells at 5 uM; type: functional; details: read-out: GI
Mus musculus [34] = test: as §2; type: ADME, organism-based, Plasma; set-up: dose 10 mg/kg, route oral, time infinity; details: in vivo, 24 h
Mus musculus [35] = test: as §3; type: ADME, organism-based; set-up: dose 10 mg/kg, route oral; details: in vivo, 24 h

T1 sequence (Q12809 whole entry): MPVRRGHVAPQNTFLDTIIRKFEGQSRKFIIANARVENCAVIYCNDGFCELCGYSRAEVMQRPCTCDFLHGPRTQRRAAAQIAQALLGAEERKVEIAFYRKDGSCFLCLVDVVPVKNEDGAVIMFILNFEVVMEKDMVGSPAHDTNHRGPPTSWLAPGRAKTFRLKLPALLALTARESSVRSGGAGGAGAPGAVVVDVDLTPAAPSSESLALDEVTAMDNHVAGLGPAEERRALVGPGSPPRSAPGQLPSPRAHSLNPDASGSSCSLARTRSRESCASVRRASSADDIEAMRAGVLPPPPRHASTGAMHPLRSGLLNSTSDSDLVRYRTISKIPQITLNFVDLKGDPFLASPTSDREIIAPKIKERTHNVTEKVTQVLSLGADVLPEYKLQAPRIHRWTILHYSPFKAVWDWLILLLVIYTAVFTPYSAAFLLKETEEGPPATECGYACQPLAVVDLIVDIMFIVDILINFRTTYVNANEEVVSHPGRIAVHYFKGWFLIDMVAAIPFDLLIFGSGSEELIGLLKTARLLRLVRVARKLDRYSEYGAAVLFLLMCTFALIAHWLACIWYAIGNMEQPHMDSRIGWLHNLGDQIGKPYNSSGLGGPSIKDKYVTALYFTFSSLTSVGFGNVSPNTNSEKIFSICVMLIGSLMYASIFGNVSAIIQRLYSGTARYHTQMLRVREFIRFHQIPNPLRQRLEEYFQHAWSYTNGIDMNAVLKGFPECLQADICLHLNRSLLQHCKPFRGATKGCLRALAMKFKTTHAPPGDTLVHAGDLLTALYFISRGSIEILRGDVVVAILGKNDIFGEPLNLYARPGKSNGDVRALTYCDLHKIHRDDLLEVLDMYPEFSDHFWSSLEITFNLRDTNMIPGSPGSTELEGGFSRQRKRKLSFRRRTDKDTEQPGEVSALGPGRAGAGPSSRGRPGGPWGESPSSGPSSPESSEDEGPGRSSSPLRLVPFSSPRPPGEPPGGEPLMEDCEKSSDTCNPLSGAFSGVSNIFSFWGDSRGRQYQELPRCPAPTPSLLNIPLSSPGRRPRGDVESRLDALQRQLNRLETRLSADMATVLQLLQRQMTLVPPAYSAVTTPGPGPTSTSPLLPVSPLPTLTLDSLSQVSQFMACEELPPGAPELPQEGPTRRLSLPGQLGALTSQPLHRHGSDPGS
Chain of Cytochrome P450 3A4 (P08684 whole entry): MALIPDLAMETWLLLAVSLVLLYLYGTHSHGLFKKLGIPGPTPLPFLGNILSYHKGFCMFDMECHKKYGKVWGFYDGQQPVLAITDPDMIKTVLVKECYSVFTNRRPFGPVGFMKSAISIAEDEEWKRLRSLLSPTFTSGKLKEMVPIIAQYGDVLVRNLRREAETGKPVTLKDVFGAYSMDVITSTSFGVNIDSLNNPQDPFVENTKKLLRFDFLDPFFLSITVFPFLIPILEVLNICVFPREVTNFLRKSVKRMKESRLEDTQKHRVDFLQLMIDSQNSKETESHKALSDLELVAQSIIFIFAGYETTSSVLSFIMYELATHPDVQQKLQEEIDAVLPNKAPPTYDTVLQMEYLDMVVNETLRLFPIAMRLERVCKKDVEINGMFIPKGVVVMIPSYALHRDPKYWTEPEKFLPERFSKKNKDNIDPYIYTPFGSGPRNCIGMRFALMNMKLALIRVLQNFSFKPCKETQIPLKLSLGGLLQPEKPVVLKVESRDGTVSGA
Chain of Cytochrome P450 2C9 (P11712 whole entry): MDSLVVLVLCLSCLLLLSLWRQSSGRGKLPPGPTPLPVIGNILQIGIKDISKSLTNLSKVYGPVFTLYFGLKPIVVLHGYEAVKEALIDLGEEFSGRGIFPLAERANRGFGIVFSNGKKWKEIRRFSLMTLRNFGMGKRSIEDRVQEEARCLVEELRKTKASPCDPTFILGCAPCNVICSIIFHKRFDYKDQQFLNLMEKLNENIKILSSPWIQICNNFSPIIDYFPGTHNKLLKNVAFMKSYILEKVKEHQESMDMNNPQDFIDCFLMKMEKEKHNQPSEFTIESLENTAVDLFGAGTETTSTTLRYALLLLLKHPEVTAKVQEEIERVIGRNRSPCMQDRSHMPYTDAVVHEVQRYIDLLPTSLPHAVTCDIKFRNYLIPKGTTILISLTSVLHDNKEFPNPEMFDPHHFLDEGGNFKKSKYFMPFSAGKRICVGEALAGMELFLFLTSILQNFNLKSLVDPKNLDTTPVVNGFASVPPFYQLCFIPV
Chain of Cytochrome P450 2D6 (P10635 whole entry): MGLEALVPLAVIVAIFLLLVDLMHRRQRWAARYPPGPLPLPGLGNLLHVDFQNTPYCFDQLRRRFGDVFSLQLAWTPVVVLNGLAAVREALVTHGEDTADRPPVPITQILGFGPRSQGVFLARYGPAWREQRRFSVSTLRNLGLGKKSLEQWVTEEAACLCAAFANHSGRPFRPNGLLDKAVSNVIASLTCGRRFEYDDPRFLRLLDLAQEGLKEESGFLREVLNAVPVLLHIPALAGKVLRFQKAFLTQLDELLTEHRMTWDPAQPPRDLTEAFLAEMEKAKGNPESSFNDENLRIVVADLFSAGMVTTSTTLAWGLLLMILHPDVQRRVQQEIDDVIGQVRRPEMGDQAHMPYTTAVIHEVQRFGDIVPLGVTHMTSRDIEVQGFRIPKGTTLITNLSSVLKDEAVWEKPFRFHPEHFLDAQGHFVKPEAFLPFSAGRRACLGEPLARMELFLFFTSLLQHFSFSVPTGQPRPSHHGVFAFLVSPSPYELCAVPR
Chain of Cytochrome P450 2C19 (P33261 whole entry): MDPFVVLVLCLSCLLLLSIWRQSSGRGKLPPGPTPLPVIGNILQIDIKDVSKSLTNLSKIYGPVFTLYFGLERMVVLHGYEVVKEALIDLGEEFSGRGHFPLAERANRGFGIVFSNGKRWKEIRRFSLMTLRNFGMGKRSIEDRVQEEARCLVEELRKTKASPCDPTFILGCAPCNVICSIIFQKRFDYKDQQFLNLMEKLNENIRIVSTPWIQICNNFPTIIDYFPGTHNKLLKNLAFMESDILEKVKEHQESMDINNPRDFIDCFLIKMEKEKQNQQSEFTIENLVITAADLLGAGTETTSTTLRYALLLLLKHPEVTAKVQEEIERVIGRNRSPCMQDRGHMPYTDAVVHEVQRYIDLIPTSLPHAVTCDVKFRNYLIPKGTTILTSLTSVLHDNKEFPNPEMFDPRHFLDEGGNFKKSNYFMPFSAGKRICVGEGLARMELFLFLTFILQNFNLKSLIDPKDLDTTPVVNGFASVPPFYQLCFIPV
Chain of Epidermal growth factor receptor (Homo sapiens, UniProt P00533, T790M) (P00533 25-1210 T790M limits assumed): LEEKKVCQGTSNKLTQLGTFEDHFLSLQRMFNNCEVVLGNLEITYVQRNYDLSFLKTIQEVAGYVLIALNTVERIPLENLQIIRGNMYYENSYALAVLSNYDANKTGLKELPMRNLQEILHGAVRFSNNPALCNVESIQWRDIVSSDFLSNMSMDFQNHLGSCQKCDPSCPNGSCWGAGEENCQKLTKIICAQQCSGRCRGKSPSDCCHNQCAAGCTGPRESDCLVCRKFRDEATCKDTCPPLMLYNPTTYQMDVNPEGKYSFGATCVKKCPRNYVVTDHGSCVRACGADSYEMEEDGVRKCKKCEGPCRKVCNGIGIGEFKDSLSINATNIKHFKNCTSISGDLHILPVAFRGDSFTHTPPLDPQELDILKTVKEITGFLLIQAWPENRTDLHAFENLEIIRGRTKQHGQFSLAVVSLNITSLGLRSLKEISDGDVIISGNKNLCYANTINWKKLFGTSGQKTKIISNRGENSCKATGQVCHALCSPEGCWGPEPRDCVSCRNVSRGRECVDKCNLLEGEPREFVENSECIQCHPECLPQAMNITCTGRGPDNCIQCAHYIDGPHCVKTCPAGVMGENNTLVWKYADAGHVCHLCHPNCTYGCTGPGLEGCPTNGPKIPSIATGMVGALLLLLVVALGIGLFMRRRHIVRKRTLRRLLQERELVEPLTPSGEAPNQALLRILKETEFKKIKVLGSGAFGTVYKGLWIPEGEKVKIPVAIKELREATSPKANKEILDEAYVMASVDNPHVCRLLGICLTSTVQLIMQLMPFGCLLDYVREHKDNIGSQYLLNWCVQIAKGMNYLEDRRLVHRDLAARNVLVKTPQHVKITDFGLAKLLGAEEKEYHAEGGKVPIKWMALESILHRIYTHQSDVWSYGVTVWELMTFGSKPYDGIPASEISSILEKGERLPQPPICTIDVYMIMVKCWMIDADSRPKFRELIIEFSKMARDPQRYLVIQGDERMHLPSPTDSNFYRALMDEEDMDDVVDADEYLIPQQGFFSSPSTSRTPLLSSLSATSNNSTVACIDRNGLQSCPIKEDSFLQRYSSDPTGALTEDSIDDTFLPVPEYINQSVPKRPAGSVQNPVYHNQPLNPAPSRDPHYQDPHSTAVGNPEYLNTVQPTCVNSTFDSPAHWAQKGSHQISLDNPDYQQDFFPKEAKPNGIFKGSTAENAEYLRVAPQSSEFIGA
Chain of Proto-oncogene tyrosine-protein kinase Src (P12931 2-536 limits assumed): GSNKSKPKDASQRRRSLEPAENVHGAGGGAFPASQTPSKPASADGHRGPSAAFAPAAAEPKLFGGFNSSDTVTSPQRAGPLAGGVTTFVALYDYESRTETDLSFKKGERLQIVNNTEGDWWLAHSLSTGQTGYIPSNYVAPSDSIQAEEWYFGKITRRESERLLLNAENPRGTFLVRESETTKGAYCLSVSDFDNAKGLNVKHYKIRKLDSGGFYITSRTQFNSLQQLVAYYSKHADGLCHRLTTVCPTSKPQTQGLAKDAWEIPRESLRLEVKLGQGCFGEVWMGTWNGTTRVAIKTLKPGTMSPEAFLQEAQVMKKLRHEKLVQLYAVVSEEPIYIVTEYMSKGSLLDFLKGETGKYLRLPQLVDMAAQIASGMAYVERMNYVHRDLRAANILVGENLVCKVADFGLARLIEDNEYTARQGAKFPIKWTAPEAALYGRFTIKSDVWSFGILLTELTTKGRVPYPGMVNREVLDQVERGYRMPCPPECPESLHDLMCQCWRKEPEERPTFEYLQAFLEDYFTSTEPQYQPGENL

COc1cc2ncnc(Nc3ccc(F)c(Cl)c3)c2cc1NC(=O)/C(F)=C/CN1CCCCC1
AUC(0-inf) [1]: 5.1 µM·h | pIC50 (Cytochrome P450 2C9): < 5.00 | inhibition at 1 µM (hERG (KCNH2) [2]): 0.71% | pIC50 (Cytochrome P450 2C19): < 5.00 | pIC50 (Cytochrome P450 2D6): < 5.00 | bioavailability [3]: 105% | Kp at 6 h [4]: 2.31 | microsomal CLint at 1 µM [5]: 34 µL/min/mg | microsomal CLint at 1 µM [6]: 11 µL/min/mg | inhibition at 10 µM (hERG (KCNH2) [7]): 11.8% | Vz (Mus musculus [8]): 7.14 L/kg | pIC50 (Cytochrome P450 1A2): < 5.00 | pIC50 (A-431): 6.34 | Kp at 6 h [9]: 20 | CL/F [10]: 40 mL/min/kg | T/C (NCI-H1975): 67.4% | microsomal CLint at 1 µM [11]: 102 µL/min/mg | pIC50 (Cytochrome P450 3A4): < 5.00 | microsomal CLint at 1 µM [12]: 31 µL/min/mg | microsomal CLint at 1 µM [13]: 37 µL/min/mg | Cmax [14]: 830 nM

COc1cc2ncnc(Nc3ccc(F)c(Cl)c3)c2cc1NC(=O)/C(F)=C/CN(C)C
pIC50 (Cytochrome P450 2C9): < 5.00 | pIC50 [15]: 8.18 | inhibition at 1 µM (hERG (KCNH2) [2]): 2.55% | pIC50 (Cytochrome P450 2C19): < 5.00 | pIC50 [16]: 5.68 | bioavailability [17]: 98.5% | pIC50 (Cytochrome P450 2D6): < 5.00 | pIC50 [18]: < 5.00 | pIC50 [19]: 5.76 | pIC50 [20]: < 5.00 | pIC50 [21]: 5.44 | microsomal CLint at 1 µM [5]: 194 µL/min/mg | microsomal CLint at 1 µM [6]: 18 µL/min/mg | inhibition at 10 µM (hERG (KCNH2) [7]): 18.4% | pIC50 [22]: 9.70 | pIC50 (Cytochrome P450 1A2): < 5.00 | pIC50 [23]: < 5.00 | Cmax [24]: 790 nM | Vz (Mus musculus [25]): 14 L/kg | microsomal CLint at 1 µM [11]: 128 µL/min/mg | pIC50 (Cytochrome P450 3A4): < 5.00 | pIC50 [26]: < 5.00 | pIC50 [27]: < 5.00 | pIC50 [28]: < 5.00 | microsomal CLint at 1 µM [12]: 45 µL/min/mg | AUC(0-inf) [29]: 7.67 µM·h | CL/F [30]: 50 mL/min/kg | pIC50 [31]: 5.65 | pIC50 [32]: < 5.00 | pIC50 [33]: 5.17 | microsomal CLint at 1 µM [13]: 14 µL/min/mg

CN(C)C/C=C/C(=O)Nc1cc2c(Nc3ccc(F)c(Cl)c3)ncnc2cc1O[C@H]1CCOC1 [AFATINIB]
bioavailability [17]: 37.4% | microsomal CLint at 1 µM [5]: 9 µL/min/mg | microsomal CLint at 1 µM [6]: 12 µL/min/mg | inhibition of growth at 5 µM (SW-620): 78% | Cmax [24]: 130 nM | Vz (Mus musculus [25]): 36.2 L/kg | T/C (NCI-H1975): 30.3% | microsomal CLint at 1 µM [11]: 24 µL/min/mg | microsomal CLint at 1 µM [12]: 6 µL/min/mg | AUC (Mus musculus [34]): 29.4 µM·min | CL(app) (Mus musculus [35]): 270 mL/min/kg | microsomal CLint at 1 µM [13]: 8 µL/min/mg
